The results in this text go back to ChEMBL document CHEMBL1139226, “Partial retro-inverso, retro, and inverso modifications of hydrazide linked bifunctional peptides for opioid and cholecystokinin (CCK) receptors” (J Med Chem, 2007).

In test [1] the target is Delta-type opioid receptor (Mus musculus, UniProt P32300). In words: Activity at delta opioid receptor in ICR mouse by MVD assay. It counts as functional, tissue-based. A digest of the protocol: (§1)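 Electrically stimulated isolated tissue; value is concentration giving 50% inhibition of muscle contraction.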
Test [2] has as its target T1, Cholecystokinin receptor type A (Homo sapiens, UniProt P32238).
T1 sequence (P32238 whole entry): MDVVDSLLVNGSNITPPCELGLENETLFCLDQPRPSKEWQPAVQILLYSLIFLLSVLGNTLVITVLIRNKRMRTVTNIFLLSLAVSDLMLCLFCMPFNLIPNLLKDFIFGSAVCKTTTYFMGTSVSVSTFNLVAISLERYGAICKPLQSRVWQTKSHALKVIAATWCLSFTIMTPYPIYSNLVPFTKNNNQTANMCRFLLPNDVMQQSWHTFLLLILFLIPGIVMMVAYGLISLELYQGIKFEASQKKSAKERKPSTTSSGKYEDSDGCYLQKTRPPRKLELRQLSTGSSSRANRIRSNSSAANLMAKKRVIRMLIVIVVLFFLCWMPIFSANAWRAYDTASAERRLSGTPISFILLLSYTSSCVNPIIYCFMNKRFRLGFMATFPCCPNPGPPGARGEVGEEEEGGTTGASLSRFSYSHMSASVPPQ
In words: Displacement of [125I]CCK8-SO3 from human CCK1 receptor expressed in HEK293 cells. It counts as cell-based.

Test [3] deals with T2, Delta-type opioid receptor (Homo sapiens, UniProt P41143). Put plainly: Displacement of [3H]DPDPE from human delta opioid receptor expressed in HN9.10 cells. It counts as cell-based. For orientation: Loss of bound radioactivity is the signal in a displacement assay; it reports binding, not function.
Test [4] concerns the target T3, Mu-type opioid receptor (Rattus norvegicus, UniProt P33535). Put plainly: (§2) Activity at rat mu opioid receptor expressed in CHO cells by [35S]GTPgammaS binding assay. It is filed as functional, cell-based. A digest of the protocol:
(§3)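 Receptors expressed in CHO cells; agonist-stimulated GTP-γ-S binding reported as net total bound/basal binding × 100. Log EC50 from nonlinear regression of at least two independent experiments.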

Test [5] concerns the target Mu-type opioid receptor (Rattus norvegicus) (UniProt P33535). The description is as §2. It is filed as functional, cell-based. The gist of the method: as §3
Test [6] addresses T4, Gastrin/cholecystokinin type B receptor (Homo sapiens, UniProt P32239).
T4 sequence (P32239 whole entry): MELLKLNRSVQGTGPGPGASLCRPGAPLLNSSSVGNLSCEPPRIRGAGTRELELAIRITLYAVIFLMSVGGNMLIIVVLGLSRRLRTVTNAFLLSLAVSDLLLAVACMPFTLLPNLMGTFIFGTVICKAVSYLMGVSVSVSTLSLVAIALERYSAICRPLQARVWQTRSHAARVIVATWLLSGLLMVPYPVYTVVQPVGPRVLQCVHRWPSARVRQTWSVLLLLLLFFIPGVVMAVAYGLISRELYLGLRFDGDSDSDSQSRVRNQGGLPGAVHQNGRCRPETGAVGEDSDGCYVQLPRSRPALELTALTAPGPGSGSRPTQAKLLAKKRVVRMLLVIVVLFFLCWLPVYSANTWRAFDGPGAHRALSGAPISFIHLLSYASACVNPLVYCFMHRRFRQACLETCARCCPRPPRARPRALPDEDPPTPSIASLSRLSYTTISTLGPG
Put plainly: Displacement of [125I]CCK8-SO3 from human CCK2 receptor expressed in HEK293 cells. It counts as cell-based.

Test [7] addresses T2, Delta-type opioid receptor. Put plainly: Activity at human delta opioid receptor expressed in CHO cells by [35S]GTP-gamma-S binding assay. The following applies: for Log IC50: cho. It is filed as functional, cell-based. A digest of the protocol: as §3
Test [8] deals with Mu-type opioid receptor (Cavia porcellus, UniProt P97266). Put plainly: Activity at mu opioid receptor assessed as contraction of electrically-stimulated Hartley guinea pig ileum. It counts as functional, tissue-based. A digest of the protocol:
as §1

Test [9] concerns the target T3, Mu-type opioid receptor. Put plainly: Displacement of [3H]DAMGO from rat mu opioid receptor expressed in HN9.10 cells. It counts as cell-based.
In test [10] the target is T4, Gastrin/cholecystokinin type B receptor. In words: Activity at human CCK2 receptor expressed in HEK293 cells assessed as level of [3H]inositol produced relative to control. It counts as functional, cell-based.

Bounds are passed on as bounds.

Mu-type opioid receptor (Rattus norvegicus), sequence (P33535 whole entry): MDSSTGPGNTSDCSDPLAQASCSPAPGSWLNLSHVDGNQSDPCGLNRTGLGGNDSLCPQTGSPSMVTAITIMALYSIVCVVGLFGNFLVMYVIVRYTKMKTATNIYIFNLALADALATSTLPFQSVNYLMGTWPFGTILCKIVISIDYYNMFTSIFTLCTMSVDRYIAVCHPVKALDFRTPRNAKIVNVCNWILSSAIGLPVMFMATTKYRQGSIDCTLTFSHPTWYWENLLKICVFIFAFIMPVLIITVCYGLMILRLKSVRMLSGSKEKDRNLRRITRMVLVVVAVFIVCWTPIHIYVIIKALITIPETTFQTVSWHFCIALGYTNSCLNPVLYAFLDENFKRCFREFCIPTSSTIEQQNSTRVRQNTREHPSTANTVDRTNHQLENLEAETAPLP
T3 sequence (P33535 whole entry): as above
T2 sequence (P41143 whole entry): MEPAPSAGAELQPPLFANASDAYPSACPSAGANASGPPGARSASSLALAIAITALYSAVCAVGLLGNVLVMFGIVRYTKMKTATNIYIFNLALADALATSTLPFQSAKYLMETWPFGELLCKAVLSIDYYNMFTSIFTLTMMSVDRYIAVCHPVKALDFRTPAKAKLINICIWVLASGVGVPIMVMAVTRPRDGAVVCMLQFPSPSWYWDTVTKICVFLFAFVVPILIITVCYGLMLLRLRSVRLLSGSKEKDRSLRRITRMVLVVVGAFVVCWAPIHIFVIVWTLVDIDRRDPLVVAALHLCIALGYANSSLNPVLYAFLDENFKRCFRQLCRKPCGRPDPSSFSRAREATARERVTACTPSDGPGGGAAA
Delta-type opioid receptor (Mus musculus, UniProt P32300), sequence (P32300 whole entry): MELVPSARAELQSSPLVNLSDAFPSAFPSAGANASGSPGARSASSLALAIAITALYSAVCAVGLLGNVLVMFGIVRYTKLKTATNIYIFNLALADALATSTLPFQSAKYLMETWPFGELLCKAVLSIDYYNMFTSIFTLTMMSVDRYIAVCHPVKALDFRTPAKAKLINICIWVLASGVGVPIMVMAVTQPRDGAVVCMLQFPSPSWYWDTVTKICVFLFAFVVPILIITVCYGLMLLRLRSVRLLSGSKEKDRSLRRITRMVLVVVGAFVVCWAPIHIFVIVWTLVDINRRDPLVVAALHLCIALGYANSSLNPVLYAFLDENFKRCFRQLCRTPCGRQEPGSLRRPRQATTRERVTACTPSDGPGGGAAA
Mu-type opioid receptor (Cavia porcellus, UniProt P97266), sequence (P97266 whole entry): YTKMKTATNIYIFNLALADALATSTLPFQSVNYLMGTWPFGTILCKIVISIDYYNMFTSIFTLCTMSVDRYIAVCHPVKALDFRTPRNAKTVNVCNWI

The IC50 is the concentration that inhibits the measured activity by half. The Ki is a measure of affinity in units of concentration, obtained from inhibition or displacement. A high value points to lower affinity. Broadly, the Emax is the greatest response seen or fitted, relative to the assay's reference. As usually defined, the EC50 is the concentration at which the effect is half-maximal. Turning to `CCCC[C@@H](NC(=O)[C@@H](CC(=O)O)NC(=O)[C@@H](Cc1ccccc1)NC(=O)OC(C)(C)C)C(=O)N[C@@H](Cc1cc2ccccc2[nH]1)C(=O)NNC(=O)[C@H](Cc1ccccc1)NC(=O)CNC(=O)[C@@H](C)NC(=O)[C@@H](N)Cc1ccc(O)cc1`, the IC50 was 18 nM in [1]; 132 nM in test [2]; 9.12 nM in test [3]; 1100 nM in [6]; 12.3 nM in test [7]; 530 nM at Mu-type opioid receptor [8]. This compound also had a half-maximal inhibitory concentration (IC50) on Mu-type opioid receptor [9] of 132 nM. In addition, the Ki in test [2] is 130 nM; in test [3] it was 3.9 nM; in [6], 1100 nM; at Mu-type opioid receptor [9] it was 56 nM. The log EC50 at Mu-type opioid receptor [4] is -6.76. Moreover, the Emax in test [5] worked out at 71%; in [7], 99%. The same compound displayed an EC50 in [7] of 13 nM.
With `CCCC[C@H](NC(=O)[C@H](N)Cc1c[nH]c2ccccc12)C(=O)N[C@@H](CC(=O)O)C(=O)N[C@@H](Cc1ccccc1)C(=O)NNC(=O)[C@H](Cc1ccccc1)NC(=O)CNC(=O)[C@@H](C)NC(=O)[C@@H](N)Cc1ccc(O)cc1`, the EC50 in test [10] is 4.6 nM; on Mu-type opioid receptor [4] (cho), 96 nM. Also, the results for the “Log IC50” value (in test [10]; on Mu-type opioid receptor [4] (cho); in [7]) were -8.34, -8.02 and -8.02, respectively. This compound gave a Ki on Mu-type opioid receptor [9] of 0.5 nM.
On to `CCCC[C@H](NC(=O)[C@@H](Cc1c[nH]c2ccccc12)NC(=O)OC(C)(C)C)C(=O)N[C@@H](CC(=O)O)C(=O)N[C@@H](Cc1ccccc1)C(=O)NNC(=O)[C@H](Cc1ccccc1)NC(=O)CNC(=O)[C@@H](C)NC(=O)[C@@H](N)Cc1ccc(O)cc1`, for which the 50% effective concentration (EC50) in test [10] was found to be 16 nM. Further, the “Log IC50” value in [10] was -7.8; on Mu-type opioid receptor [4] (cho), -6.69; in test [7], -7.13.
As for `CCCC[C@@H](NC(=O)[C@H](Cc1cc2ccccc2[nH]1)NC(=O)OC(C)(C)C)C(=O)N[C@H](CC(=O)O)C(=O)N[C@H](Cc1ccccc1)C(=O)NNC(=O)[C@H](Cc1ccccc1)NC(=O)CNC(=O)[C@@H](C)NC(=O)[C@@H](N)Cc1ccc(O)cc1`, the IC50 was 31 nM in [1]; 16.2 nM in test [3]; 8.32 nM in test [7]; 210 nM at Mu-type opioid receptor [8]; 79.4 nM at Mu-type opioid receptor [9]. For the same compound, the Ki is 8300 nM in test [2], 6.9 nM in test [3], > 10000 nM in test [6] and 34 nM on Mu-type opioid receptor [9]. Moreover, the concentration giving a half-maximal response (EC50) was 1.3 nM on Mu-type opioid receptor [4] and 8.4 nM in test [7]. The log EC50 on Mu-type opioid receptor [4] is -8.9. The Emax in [5] was 106%; in test [7], 93%.
Regarding `CCCC[C@H](NC(=O)[C@@H](Cc1cc2ccccc2[nH]1)NC(=O)OC(C)(C)C)C(=O)N[C@@H](CC(=O)O)C(=O)N[C@@H](Cc1ccccc1)C(=O)NNC(=O)[C@H](Cc1ccccc1)NC(=O)CNC(=O)[C@@H](C)NC(=O)[C@@H](N)Cc1ccc(O)cc1`, the values for the Emax in test [5] and in [7] were 170% and 100%, respectively.
For `CCCC[C@H](NC(=O)[C@H](N)Cc1cc2ccccc2[nH]1)C(=O)N[C@@H](CC(=O)O)C(=O)N[C@@H](Cc1ccccc1)C(=O)NNC(=O)[C@H](Cc1ccccc1)NC(=O)CNC(=O)[C@@H](C)NC(=O)[C@@H](N)Cc1ccc(O)cc1`, the maximal response (Emax) in test [5] stood at 82%; in test [7], 64%.
